Data from PubChem BioAssay.
Activity calls are given as the source filed them.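 How the source made its calls, unless noted: active means viability at or below 10% of carrier control in both of two separate runs; inconclusive means viability at or below 10% in only one of the two runs; inactive means the rest.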

Legend:
[1] = SK-BR-3 cell growth inhibitors, pilot screen, 24 h, human (AID 572); conditions: SK-BR-3 viability, CellTiter-Glo luminescence, at 10 µM, stronger effect = lower value;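 further: compound exposure lasted between 18 and 24 h rather than exactly 24 h; 100% = carrier-treated control wells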
[2] = HUVEC growth inhibition – cell-based, human, primary screen (AID 575;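 active means viability at or below 30% in both replicate assays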;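 further: 100% = median of untreated cell wells with 0.1% DMSO on each plate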); conditions: HUVEC proliferation, CellTiter-Glo luminescence, 72 h; at 10 µM; stronger effect = lower value
How it was run: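 Assay system: primary human umbilical vein endothelial cells / Buffer or medium: endothelial basal medium with 2% FBS plus growth supplements / Compound dosing: one dose, 10 µM final, 0.1% DMSO / Timing: 72 h treatment at 37 °C / Signal: CTG luminescence / Benchmarks: 32 DMSO-only cell-control wells (high), 32 MePR drug-control wells (low) per plate / Plate: collagen-coated 384-well format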

[3] = growth inhibitors of H69AR lung tumor, primary screen, human, duplicate replicates (AID 580;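 active means viability at or under a set limit in both replicates, limit being median viability minus 3 SD, cut at about 48% in these data, passing the limit was not always enough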;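 further: 100% = mean luminescence of untreated wells and 0% = no signal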); conditions: H69AR lung tumor cells viability, ATP luminescence, 72 h; at 10 µM; stronger effect = lower value
[4] = reversal of MRP1-mediated doxorubicin resistance, pilot screen, H69AR cells, doxorubicin co-treatment (AID 601;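 active means viability loss from added drug above about 55%, and viability with drug at most 40%, in both replicates, limit read from the data, passing the limit was not always enough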); conditions: CellTiter-Glo, 72 h, at 10 µM; for differential viability (reversal): stronger effect = higher value
[5] = 384-well plate pilot, post-Golgi transport modulator project, inhibition of yeast transport mutant growth (AID 636; in the data active means inhibition above about 31%); conditions: absorbance 615 nm, about 18 h, stronger effect = higher value
[6] = growth suppression of yeast trafficking mutant, preliminary HTS, modulators of trafficking downstream of Golgi apparatus project, 1536-format plate, OD 615 nm (AID 637; in the data active means inhibition above about 30%); conditions: yeast transport mutant growth, absorbance 615 nm, 18 h; stronger effect = higher value
[7] = H69AR cells + 2 uM doxorubicin, measured here: viability with 2 uM doxorubicin, stronger effect = lower value
[8] = H69AR cells, compound alone cytotoxicity

Row | SMILES | viability [1] | viability [2] | viability [3] | differential viability (reversal) ([4]; H69AR cells + 2 uM doxorubicin) | viability [4, 7] [%] | viability [4, 8] [%] | inhibition [5] | inhibition [6]
1 | COC(=O)c1ccccc1NC(=O)C1CCN(S(=O)(=O)c2cc(C)ccc2OC)CC1 | 78% (inactive) | 78.9% (inactive) | 79.1% (inactive) | -13.2% (inactive) | 92.3 | 79.1 | -11.1% (inactive) | 0.48% (inactive)
2 | CCOc1nc(-c2ccccc2O)nc2ccccc12 | 68% (inactive) | 108% (inactive) | 100% (inactive) | 0.64% (inactive) | 99.5 | 100 | 1.23% (inactive) | 0.55% (inactive)
3 | N#CC1=C(N)OC2=C(CCC/C2=C/c2ccoc2)C1c1ccoc1 (stereo not drawn) | 87% (inactive) | 99.1% (inactive) | 80.8% (inactive) | 2.94% (inactive) | 77.9 | 80.8 | -5.95% (inactive) | 0.18% (inactive)
4 | CCc1ccc2[nH]c(=O)c(C(c3nnnn3CC3CCCO3)N3CCN4CCCC4C3)cc2c1 (stereo not drawn) | 100% (inactive) | 109% (inactive) | 105% (inactive) | 14.1% (inactive) | 91.1 | 105 | -3.2% (inactive) | -2.55% (inactive)
5 | CCOc1ccc2[nH]c(O)c(NC(C)=O)c2c1 | 95% (inactive) | 100% (inactive) | 94.8% (inactive) | 0.61% (inactive) | 94.1 | 94.8 | -4.86% (inactive) | 0.91% (inactive)
6 | C/C(=N\O)C(=O)C(CN1CCCCC1)CN1CCCCC1 | 116% (inactive) | 95.6% (inactive) | 8.43% (active) | 5.9% (inactive) | 2.52 | 8.43 | 1.95% (inactive) | -7% (inactive)
7 | CCSC(SCC)[C@H](O)[C@@H](O)[C@H](O)[C@H](O)CO | 103% (inactive) | 104% (inactive) | 101% (inactive) | 6.02% (inactive) | 94.8 | 101 | -5.19% (inactive) | 0% (inactive)
8 | Cc1cccc(C(=O)O)c1NC(=O)c1ccc(F)cc1 | 109% (inactive) | 107% (inactive) | 104% (inactive) | 3.75% (inactive) | 100 | 104 | 0.27% (inactive) | -1.09% (inactive)
9 | Cc1cc(C)n(CC(=O)NC2CCCCC2)n1 | 113% (inactive) | 114% (inactive) | 98% (inactive) | 12.7% (inactive) | 85.3 | 98 | -8.49% (inactive) | 0.32% (inactive)
10 | O=C(CSCc1cccs1)N1CCCC1 | 115% (inactive) | 93.6% (inactive) | 104% (inactive) | 13.8% (inactive) | 90.6 | 104 | -0.91% (inactive) | 5.41% (inactive)
11 | CCCC(=O)Nc1ccc(C(=O)O)cc1NC(=O)CCC | 77% (inactive) | 97.3% (inactive) | 96.3% (inactive) | -23% (inactive) | 119 | 96.3 | -3.56% (inactive) | 1.45% (inactive)
12 | CCOC(=O)CSc1nnc(NCC(=O)OC(C)C)c(=O)[nH]1 | 102% (inactive) | 93.9% (inactive) | 93.3% (inactive) | 1.93% (inactive) | 91.4 | 93.3 | -1.56% (inactive) | -3.61% (inactive)
13 | O=C1c2ccccc2S(=O)(=O)N1Cc1nnc(-c2ccccc2Br)o1 | 88% (inactive) | 102% (inactive) | 95% (inactive) | 17% (inactive) | 78 | 95 | -5.62% (inactive) | 0.32% (inactive)
14 | O=C(C1CCCO1)N1CCN(S(=O)(=O)c2ccccc2)CC1 (stereo not drawn) | 79% (inactive) | 98.1% (inactive) | 99.1% (inactive) | -6.22% (inactive) | 105 | 99.1 | -6.3% (inactive) | 3.27% (inactive)
15 | CCc1ccccc1NC(=O)C(CC)Sc1nc2cc3c(cc2c(=O)n1Cc1ccco1)OCO3 (stereo not drawn) | 95.5% (inactive) | 62.6% (inactive) | 28.3% (active) | 13.2% (inactive) | 15.1 | 28.3 | -3.47% (inactive) | 2.74% (inactive)
16 | CCOc1ccc2c(c1)c1nnc(SCC(=O)N3CCC(C)CC3)nc1n2C | 84% (inactive) | 70.9% (inactive) | 95.8% (inactive) | 8.51% (inactive) | 87.3 | 95.8 | -3.78% (inactive) | -1.45% (inactive)
17 | CC(C)(C)NC(=O)CN(Cc1cccs1)C(=O)c1csnn1 | 96% (inactive) | 99.7% (inactive) | 105% (inactive) | -2.3% (inactive) | 108 | 105 | -7.12% (inactive) | -0.36% (inactive)
18 | Cn1c(=O)n(CCC(=O)O)c2ccccc21 | 93% (inactive) | 111% (inactive) | 97.2% (inactive) | 13.1% (inactive) | 84.1 | 97.2 | -7.67% (inactive) | 5% (inactive)

Row | SMILES | viability [1] | viability [2] | viability [3] | differential viability (reversal) ([4]; H69AR cells + 2 uM doxorubicin) | viability [4, 7] [%] | viability [4, 8] [%] | inhibition [5] | inhibition [6]
19 | COc1cc(SC)ccc1C(=O)Nc1ccccc1C#N | 75% (inactive) | 79.6% (inactive) | 70.5% (inactive) | -25.8% (inactive) | 96.3 | 70.5 | -7.4% (inactive) | 0.91% (inactive)
20 | CCc1ccccc1NC(=O)c1ccoc1C | 102% (inactive) | 107% (inactive) | 101% (inactive) | 10.8% (inactive) | 90.2 | 101 | 1.78% (inactive) | 4.19% (inactive)
21 | COc1cc2cc(C(c3nnnn3C3CCCC3)N(C)C3CCCCC3)c(=O)[nH]c2cc1OC (stereo not drawn) | 81% (inactive) | 85.2% (inactive) | 81.9% (inactive) | -4.31% (inactive) | 86.2 | 81.9 | -1.3% (inactive) | -2.13% (inactive)
22 | Cn1c(=O)[nH]c(=O)c2c1nc(Br)n2Cc1ccccc1F | 116% (inactive) | 78% (inactive) | 86.9% (inactive) | 16.6% (inactive) | 70.2 | 86.9 | 3.15% (inactive) | 3.87% (inactive)
23 | O=S(=O)(c1cccs1)N1CCN(Cc2nc3ccccc3s2)CC1 | 87% (inactive) | 72.1% (inactive) | 84.9% (inactive) | -16.2% (inactive) | 101 | 84.9 | 4.79% (inactive) | 30.2% (active)
24 | c1ccc2c(-c3nc(-c4ccncc4)no3)cccc2c1 | 56% (inactive) | 86.4% (inactive) | 102% (inactive) | 5.25% (inactive) | 96.3 | 102 | -5.89% (inactive) | 10.6% (inactive)
25 | O=C1C2CC=C(Cl)CC2C(=O)N1CNc1ccccn1 (stereo not drawn) | 112% (inactive) | 108% (inactive) | 98.8% (inactive) | -6.09% (inactive) | 105 | 98.8 | -2.05% (inactive) | 5.65% (inactive)
26 | O=C(CN(Cc1ccc(F)cc1)C(=O)c1ccco1)NCc1ccc(F)cc1 | 104% (inactive) | 112% (inactive) | 94.1% (inactive) | 18.5% (inactive) | 75.6 | 94.1 | -8% (inactive) | -6.91% (inactive)
27 | Cc1cc(C)n(-c2nc3c(c(=O)[nH]c(=O)n3C)n2Cc2ccc(F)cc2)n1 | 93% (inactive) | 113% (inactive) | 96.5% (inactive) | 8.69% (inactive) | 87.8 | 96.5 | -4.19% (inactive) | -1.45% (inactive)
28 | O=S(=O)(NCc1ccccn1)c1ccc2c(c1)OCCO2 | 115% (inactive) | 114% (inactive) | 109% (inactive) | 0.755% (inactive) | 108 | 109 | -0.81% (inactive) | 0.18% (inactive)
29 | N#CC1=C(N)N(c2ccc(Oc3ccccc3)cc2)C(=O)C1 | 130% (inactive) | 106% (inactive) | 90.2% (inactive) | 8.2% (inactive) | 82 | 90.2 | -5.62% (inactive) | 0.48% (inactive)
30 | Cc1cc(C(=O)COC(=O)c2n[nH]c3ccccc23)c(C)n1C | 83% (inactive) | 90.4% (inactive) | 88.6% (inactive) | 5.96% (inactive) | 82.6 | 88.6 | -9.18% (inactive) | -4% (inactive)
31 | CCCCC[C@H](O)/C=C/[C@@H]1[C@@H](CCCCCCC(=O)O)[C@@H](O)C[C@H]1O | 113% (inactive) | 89.6% (inactive) | 103% (inactive) | 9.71% (inactive) | 93.6 | 103 | 0.26% (inactive) | 2.33% (inactive)
32 | O=S(=O)(NCc1cn2ccccc2n1)c1cc(F)ccc1F | 107% (inactive) | 89.9% (inactive) | 96.6% (inactive) | 9.41% (inactive) | 87.2 | 96.6 | -5.68% (inactive) | -6.36% (inactive)
33 | O=C(Cc1cccs1)N(c1ccccc1)C1C=CS(=O)(=O)C1 (stereo not drawn) | 118% (inactive) | 107% (inactive) | 106% (inactive) | 28.9% (inactive) | 76.7 | 106 | -3.07% (inactive) | -1.64% (inactive)
34 | CCN(CC)CCOC(=O)C(c1ccccc1)c1ccccc1 | 81% (inactive) | 81.1% (inactive) | 101% (inactive) | 7.5% (inactive) | 93.2 | 101 | -4.81% (inactive) | 1.67% (inactive)
35 | COc1ccc(CN(CC(=O)NCC2CCCO2)C(=O)CCC(=O)Nc2cc(C)on2)cc1 (stereo not drawn) | 77% (inactive) | 95.1% (inactive) | 89.4% (inactive) | -4.07% (inactive) | 93.4 | 89.4 | 4.53% (inactive) | 9.27% (inactive)
36 | Cc1cc(=O)[nH]c(SCc2nc3ncccn3c2Br)n1 | 108% (inactive) | 78.4% (inactive) | 88.9% (inactive) | -2.9% (inactive) | 91.8 | 88.9 | -4.81% (inactive) | -3.44% (inactive)
